# TIM10 inh: growth inhibitors of TIM10 yeast strain; AID 463195; inhibition, % at 10 µM; S. cerevisiae TIM10 strain growth, BacTiter-Glo luminescence, 24 h; 330,000 tested, 1.4% active;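 active = inhibition of 40% or more at the single tested concentration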;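 also: wild-type TIM10 isogenic control strain grown at permissive 25 °C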
# UPR XBP1 act: adaptive UPR (XBP1) activation. CHO-XBP1 luciferase reporter, IRE1-XBP1 UPR activation, luminescence; percent of tunicamycin response, DMSO as zero. activation, % at 20 µM. 330,000 tested, 0.33% active;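 active = versus positive control, 20 µM dose yields 30% or more activation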;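 also: 100% = tunicamycin at 10 µg/mL and 0% = DMSO only wells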
#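 Material: CHO-XBP1 cells stably carrying IRE1-XBP1-driven luciferase reporter / Amount: 1000 cells per well / Compound: 20 µM, 1% DMSO / Times: 6 h treatment, 37 °C / Detection: luciferase luminescence / Measure: % activation of reporter signal versus tunicamycin and DMSO controls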
# tim10-1 inh: tim10-1 yeast growth inhibition | S. cerevisiae tim10-1 ts strain growth, BacTiter-Glo, 24 h | inhibition, % at 20 µM | 330,000 tested, 2.2% active | AID 463190;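 active = inhibition of at least 40%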;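 also: mutant grown at 25 °C; 0% = DMSO wells with yeast and 100% = wells holding no yeast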
# tim23-1 inh: growth inhibitors of tim23-1 mutant yeast; S. cerevisiae tim23-1 growth, BacTiter-Glo luminescence, 24 h; inhibition, % at 20 µM; 330,000 tested, 1.3% active; AID 463212;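 active = growth inhibition of the mutant yeast at or above 50%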;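 also: temperature-sensitive mutant grown at 25 °C; plate controls were DMSO-treated mutant yeast for no effect and medium wells lacking yeast for full effect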
# UPR CHOP act: apoptotic UPR (CHOP) activation. CHO-CHOP luciferase reporter, luminescence; percent of tunicamycin response over DMSO baseline. activation, % at 10 µM. 330,000 tested, 0.34% active;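 active = at 10 µM dose, activation of 40% or more, normalized to positive control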;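 also: 100% = tunicamycin at 10 µg/mL and 0% = DMSO alone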
#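 System: CHO-CHOP luciferase reporter cell line; amount: 500 cells/well; buffer or medium: F12 medium containing 10% fetal bovine serum; incubation: 6 h compound exposure at 37 °C after overnight seeding; measured by: luciferase luminescence after 10 min with Steady-Glo reagent; evaluation: % reporter activation, DMSO baseline versus tunicamycin full activation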
# tim10-1 conf: tim10-1 yeast growth inhibition, confirmed; shares compounds with tim10-1 inh; S. cerevisiae tim10-1 ts strain growth, BacTiter-Glo, 24 h; inhibition, % at 20 µM; 7,400 tested, 56% active; AID 463213;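 active = inhibition of yeast growth at or above a set limit in either of two repeat tests at 20 µM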;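 also: tim10-1 mutant grown at permissive 25 °C to find synthetic lethal compounds; 0% = DMSO yeast wells and 100% = medium wells without yeast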
# TIM10 conf: confirmation of TIM10 yeast growth inhibitors; inhibition, % at 10 µM; 4,600 tested, 63% active; shares compounds with TIM10 inh; S. cerevisiae tim10 strain growth, BacTiter-Glo luminescence, 24 h; AID 463215;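 active = inhibition of yeast growth at or above a set limit in either of two replicates at 10 µM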;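 also: this counterscreen used the strain with wild-type TIM10; 0% = yeast with DMSO and 100% = medium wells lacking yeast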
# tim23-1 confirm: confirmation of tim23-1 mutant yeast growth inhibitors. shares compounds with tim23-1 inh. S. cerevisiae tim23-1 growth, BacTiter-Glo luminescence, 24 h. inhibition, % at 20 µM. 4,400 tested, 83% active;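 active = inhibition above about 39% in either of two replicate wells at 20 µM, limit read from the data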;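 also: temperature-sensitive tim23-1 mutant grown at 25 °C; 0% = DMSO wells with yeast and 100% = medium wells without yeast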
# Numbers without * were called inactive; x = no result shown. This is a sample that favours compounds with a hit; in the whole collection about 3.9% have one here.
SMILES,TIM10 inh,UPR XBP1 act,tim10-1 inh,tim23-1 inh,UPR CHOP act,tim10-1 conf,tim23-1 confirm,others
COC(=O)C1=C(C)N(c2cc(Cl)cc(Cl)c2)C(=O)C1,33.2,-4.6,56.3*,52.6*,-1.6,53.7*,46.5*,
COc1ccc(C2=NN3C(=O)c4c(ccc(OC)c4OC)C3C2)cc1 (stereo not drawn),37.5,-6.3,13.3,41.3,-1.6,x,x,
Cc1ccc(-c2nc3s/c(=C\c4ccco4)c(=O)n3n2)cc1,9.2,3.6,8.4,32.3,-1.6,x,x,
Cc1c(C(=O)Nc2cccc([N+](=O)[O-])c2)sc2ncn(CC(=O)N3CCOCC3)c(=O)c12,6.1,-3.7,7.3,-1.3,-1.1,x,x,
COc1ccc2[nH]c(C)c(CCNC(=S)Nc3cccc(C)c3)c2c1,13.2,-2.3,21.1,17.3,-0.3,x,x,
CC(=O)Oc1cccc(C(=O)Nc2ccccc2C(=O)N2CCCC2)c1,7.5,2.5,10.7,12.8,1.7,x,x,
Fc1ccc(CCNC(=S)Nc2ccc(F)c(Cl)c2)cc1,40.9*,-2.1,51.5*,54.8*,-1.2,66.5*,74.6*,TIM10 conf=27.4
Cc1ccc(C2=NOC(=O)/C2=C\c2ccc(C)o2)cc1,45.4*,15.7,58.6*,78.6*,5.1,38.5*,80.0*,TIM10 conf=39.1*
S=C(NCc1ccc(Cl)cc1)Nc1ccc(Cl)cc1Cl,6.1,0.4,10.7,0.5,1.5,x,x,
CCOC(=O)CC1=NN(c2ccccc2)C(=O)/C1=C\c1ccc(N(C)C)cc1,51.2*,-1.6,43.2*,51.5*,-3.1,42.8*,53.1*,TIM10 conf=53.4*
CCN(CC(=O)NCc1cccs1)C(=O)c1cccc(S(=O)(=O)NCc2ccccc2)c1,-2.2,0.1,-21.3,-20.3,1.5,x,x,
[O-][n+]1c2c(c3c4non(O)c4ccc31)CCCC2,61.1*,-1.2,70.1*,62.5*,0.1,70.2*,64.2*,TIM10 conf=51.7*
COc1ccccc1-c1coc2c(CN3CCOCC3)c(O)ccc2c1=O,-1.4,-0.1,7.2,1.0,-0.5,x,x,
CC(C)(C)c1csc(NC(=O)c2ccccc2O)n1,67.3*,-1.4,83.9*,89.4*,5.9,84.1*,92.5*,TIM10 conf=72.1*
Clc1ccc(CNc2nc(CN3CCOCC3)nc3scc(-c4ccccc4)c23)cc1,51.1*,-0.7,47.5*,45.2,0.5,46.0*,x,TIM10 conf=-11.8
CC(C)n1c(SCC(=O)N2CCN(C)CC2)nc2c1c(=O)n(C)c(=O)n2C,-16.5,-1.7,11.3,15.5,-1.0,x,x,
CCOC(=O)[C@@H]1[C@H]2COc3cc(OC)ccc3[C@H]2N2C(=O)N(c3ccc(C(F)(F)F)cc3)C(=O)[C@]12C,75.0*,3.2,77.0*,83.8*,-1.6,84.2*,86.5*,TIM10 conf=73.5*
COC(=O)c1ccccc1S(=O)(=O)N1CCC(C(=O)NC2CCCCC2)CC1,-3.2,-2.5,7.3,-1.1,0.3,x,x,
CCN(CC)c1ccc2c(c1)oc(=O)c1c(Cl)cc(=O)oc12,88.8*,-7.0,77.7*,73.4*,24.3,82.0*,81.2*,TIM10 conf=61.0*
Cc1cc2cc(C=C(C#N)C#N)c(Cl)nc2cc1C,37.7,-1.8,55.4*,62.4*,10.3,56.3*,66.1*,
N#C/C(=C\c1ccc(N2CCCCC2)c([N+](=O)[O-])c1)c1nn(-c2ccccc2)c(N)c1C#N,12.5,-1.0,8.9,8.3,-0.3,x,x,
COc1ccc(S(=O)(=O)N2CCN(C(=O)c3oc4ccccc4c3C)CC2)cc1,44.2*,-3.3,57.3*,53.3*,1.5,43.4*,54.1*,TIM10 conf=55.4*
CC1CC(C)CN(C(=O)c2ccc(-c3ccc([N+](=O)[O-])cc3)o2)C1 (stereo not drawn),56.2*,-0.5,68.8*,63.0*,5.8,19.2,45.6*,TIM10 conf=58.4*
O=C(OCn1ncc(Br)c(Br)c1=O)c1ccccc1Cl,77.1*,-8.1,58.3*,73.0*,-10.7,50.0*,22.6,TIM10 conf=-8.8
Fc1ccc(NC(=S)NCCc2ccccc2)c(F)c1F,40.9*,-2.7,40.1*,50.9*,2.7,19.3,49.1*,TIM10 conf=35.3*
SMILES,TIM10 inh,UPR XBP1 act,tim10-1 inh,tim23-1 inh,UPR CHOP act,tim10-1 conf,tim23-1 confirm,others
O=C(Nc1cccc(-c2cnc3ccccc3n2)c1)c1ccccc1,2.8,1.8,1.8,0.5,4.3,x,x,
CC(NC(=O)CN1C(=O)NC2(CCc3ccccc32)C1=O)c1ccccc1 (stereo not drawn),4.0,-0.6,14.3,7.6,1.2,x,x,
O=[N+]([O-])c1ccc(NNS(=O)(=O)c2cc(Cl)ccc2Cl)nc1,-6.6,-3.9,7.5,-14.8,-0.5,x,x,
CCOC(=O)C1CCN(C(=O)Cc2ccccc2OC)CC1,-6.3,-1.6,-19.5,-5.0,-0.9,x,x,
COc1ccc(/C=C2\CCCC3C2=NN(C(=O)CSc2n[nH]c(N)n2)C3c2ccc(OC)cc2)cc1 (stereo not drawn),3.9,-4.7,-14.9,-18.3,0.9,x,x,
Cn1c(-c2ccc(C(C)(C)C)cc2)n[nH]c1=S,9.4,0.1,23.0,16.4,0.8,x,x,
COc1ccc(-c2cc(-c3c(O)c(OC)c4occc4c3OC)[nH]n2)cc1OC,36.2,8.5,50.2*,53.5*,2.0,31.4*,45.0*,
Oc1cccc(NC(=S)Nc2ccc(SC(F)F)cc2)c1,18.1,2.4,37.4,6.2,1.2,x,x,
Cc1ccc(Cl)c2sc(NC(=O)C3=COCCO3)nc12,41.9*,2.5,61.4*,72.0*,4.9,51.2*,54.5*,TIM10 conf=41.1*
Cc1c(C)c2ccc(OCC(=O)NCCN3CCOCC3)cc2oc1=O,4.8,-0.9,14.4,7.2,0.8,x,x,
CCSc1nnc([C@H](Cc2ccccc2)NC(=O)OC(C)(C)C)o1,23.3,-2.8,24.8,13.7,1.5,x,x,
O=C(CNCc1ccccc1Cl)Nc1ccc2c(c1)OCCO2,-19.1,0.8,10.4,18.8,0.8,x,x,
Cc1c2ccccc2c(C)c2c1ccc1ccccc12,83.7*,-6.2,49.7*,76.8*,3.7,46.8*,80.0*,TIM10 conf=88.0*
Cc1cc(N2CCCCC2)n2nc(C)c(-c3ccccc3)c2n1,20.4,3.5,43.1*,50.1*,5.5,33.4*,47.0*,
CC1CC(C)(C)N2C(=O)C(=C(C#N)C#N)c3cccc1c32 (stereo not drawn),54.4*,-3.8,70.7*,70.0*,4.4,68.0*,82.0*,TIM10 conf=42.6*
